From ChEMBL document CHEMBL1142896, “The synthesis of amphipathic prodrugs of 1,2-diol drugs with saccharide conjugates by high regioselective enzymatic protocol” (Bioorg Med Chem, 2007)

Tests used:
[1] = Distribution coefficient, log D at pH 7.4; format: physicochemical; details: octanol/water
Method in brief: (§1)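 Shake-flask partitioning between n-octanol and phosphate buffer pH 7.4; phases mixed 15 min, centrifuged at 1 · 10⁴ rpm for 5 min, separated. Each layer diluted tenfold and analysed by HPLC (UV detection 228–232 nm, methanol/water 80:20 eluent). D7.4 calculated from the layer concentrations; triplicate, mean reported.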

[2] = Partition coefficient, log P of the compound; format: physicochemical; details: octanol/water; method in brief: as §1
[3] = Half life of hydrolysis in hydrochloric acid buffer at pH 1.2; format: ADME
Method in brief: (§2)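 Non-enzymatic chemical hydrolysis at 37 °C in 0.2 M hydrochloric acid buffer pH 1.2 (simulated gastric fluid) or 0.2 M phosphate buffer pH 7.4. 25 mM dioxane stock diluted 1:10 into thermostated buffer. Remaining ester followed by HPLC. Pseudo-first-order k_obsd fitted, and t1/2 derived from it.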

[4] = Half life of hydrolysis in phosphate buffer at pH 7.4; format: ADME; method in brief: as §2

Compound	Log D [1]	LogP [2]	half-life [3] [h]	half-life [4] [h]
NC(=O)OCC(O)COc1ccc(Cl)cc1 (stereo unspecified) [CHLORPHENESIN CARBAMATE]	1.44	1.44	–	–
Cc1ccccc1OCC(O)CO (stereo unspecified) [MEPHENESIN]	1.09	1.09	8.75	19.9
